Results from ChEMBL document CHEMBL4732237, “Discovery of 4-alkoxy-2-aryl-6,7-dimethoxyquinolines as a new class of topoisomerase I inhibitors endowed with potent in vitro anticancer activity” (2021).

system: NCI-H322M; assay: Growth inhibition of human NCI-H322M cells at 10 uM incubated for 48 hrs by sulforhodamine B assay relative to control; format: functional; conditions: read-out: GI
Procedure, shortened: (§1)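 NCI one-dose screen. Cells grown in RPMI 1640 with 5% FBS and 2 mM L-glutamine, plated and incubated 24 h at 37 °C, 5% CO2. DMSO-dissolved drug added, then 48 h further incubation. Adherent cells fixed with cold TCA, suspension cells fixed after settling. Stained with 0.4% SRB, absorbance read at 515 nm. Reported as percent growth relative to no-drug control and time-zero cell number.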

SMILES | inhibition of growth at 10 µM
COc1cc2nc(-c3ccsc3)cc(OCCCN3CCC(O)CC3)c2cc1OC | 32%

system: SK-MEL-28; assay: Growth inhibition of human SK-MEL-28 cells at 10 uM incubated for 48 hrs by sulforhodamine B assay relative to control; format: functional; conditions: read-out: GI; procedure, shortened: as §1

SMILES | inhibition of growth at 10 µM
COc1cc2nc(-c3ccsc3)cc(OCCCN3CCC(O)CC3)c2cc1OC | 32%

system: NCI-H522; assay: Growth inhibition of human NCI-H522 cells at 10 uM incubated for 48 hrs by sulforhodamine B assay relative to control; format: functional; conditions: read-out: GI; procedure, shortened: as §1

SMILES | inhibition of growth at 10 µM
COc1cc2nc(-c3ccsc3)cc(OCCCN3CCC(O)CC3)c2cc1OC | 32%

system: OVCAR-4; assay: Growth inhibition of human OVCAR-4 cells at 10 uM incubated for 48 hrs by sulforhodamine B assay relative to control; format: functional; conditions: read-out: GI; procedure, shortened: as §1

SMILES | inhibition of growth at 10 µM
COc1cc2nc(-c3ccsc3)cc(OCCCN3CCC(O)CC3)c2cc1OC | 32%

system: TK-10; assay: Growth inhibition of human TK-10 cells at 10 uM incubated for 48 hrs by sulforhodamine B assay relative to control; format: functional; conditions: read-out: GI
Procedure, shortened: (§2)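 NCI one-dose screen across a 59-line panel. Cells were grown in RPMI 1640 with 5% FBS and 2 mM L-glutamine, plated and pre-incubated 24 h, then exposed to drug for 48 h at 37 °C, 5% CO2. Adherent cells were fixed with cold TCA (10% final), stained with 0.4% SRB in 1% acetic acid and read at 515 nm. Result is percent growth relative to no-drug control and time-zero cell count.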

SMILES | inhibition of growth at 10 µM
COc1cc2nc(-c3ccsc3)cc(OCCCN3CCC(O)CC3)c2cc1OC | 32%

system: Malme-3M; assay: Growth inhibition of human Malme-3M cells at 10 uM incubated for 48 hrs by sulforhodamine B assay relative to control; format: functional; conditions: read-out: GI; procedure, shortened: as §1

SMILES | inhibition of growth at 10 µM
COc1cc2nc(-c3ccsc3)cc(OCCCN3CCC(O)CC3)c2cc1OC | 32%

system: SNB-19; assay: Growth inhibition of human SNB-19 cells at 10 uM incubated for 48 hrs by sulforhodamine B assay relative to control; format: functional; conditions: read-out: GI; procedure, shortened: as §1

SMILES | inhibition of growth at 10 µM
COc1cc2nc(-c3ccsc3)cc(OCCCN3CCC(O)CC3)c2cc1OC | 32%

system: EKVX; assay: Growth inhibition of human EKVX cells at 10 uM incubated for 48 hrs by sulforhodamine B assay relative to control; format: functional; conditions: read-out: GI
Procedure, shortened: (§3)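 NCI-60 single-dose screen. Cells were grown in RPMI 1640 with 5% FBS and 2 mM L-glutamine and plated 24 h before drug addition. Compound was added at one concentration in DMSO-derived medium and incubated for 48 h at 37 °C in 5% CO2. Read-out was SRB protein stain at 515 nm. Result is percent growth versus the no-drug control and the time-zero cell count; values below 0 indicate lethality.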

SMILES | inhibition of growth at 10 µM
COc1cc2nc(-c3ccsc3)cc(OCCCN3CCC(O)CC3)c2cc1OC | 32%

system: SR; assay: Growth inhibition of human SR cells at 10 uM incubated for 48 hrs by sulforhodamine B assay relative to control; format: functional; conditions: read-out: GI; procedure, shortened: as §1

SMILES | inhibition of growth at 10 µM
COc1cc2nc(-c3ccsc3)cc(OCCCN3CCC(O)CC3)c2cc1OC | 32%

system: SK-MEL-5; assay: Growth inhibition of human SK-MEL-5 cells at 10 uM incubated for 48 hrs by sulforhodamine B assay relative to control; format: functional; conditions: read-out: GI; procedure, shortened: as §1

SMILES | inhibition of growth at 10 µM
COc1cc2nc(-c3ccsc3)cc(OCCCN3CCC(O)CC3)c2cc1OC | 32%

system: MDA-MB-435; assay: Growth inhibition of human MDA-MB-435 cells at 10 uM incubated for 48 hrs by sulforhodamine B assay relative to control; format: functional; conditions: read-out: GI; procedure, shortened: as §3

SMILES | inhibition of growth at 10 µM
COc1cc2nc(-c3ccsc3)cc(OCCCN3CCC(O)CC3)c2cc1OC | 32%

system: HL-60(TB); assay: Growth inhibition of human HL-60(TB) cells at 10 uM incubated for 48 hrs by sulforhodamine B assay relative to control; format: functional; conditions: read-out: GI
Procedure, shortened: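 NCI-60 one-dose screen: same culture, 48 h drug exposure and SRB read-out. Reported as percent growth relative to no-drug control and to time-zero cell number; 0–100 means growth inhibition, below 0 means lethality.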

SMILES | inhibition of growth at 10 µM
COc1cc2nc(-c3ccsc3)cc(OCCCN3CCC(O)CC3)c2cc1OC | 32%

system: OVCAR-5; assay: Growth inhibition of human OVCAR-5 cells at 10 uM incubated for 48 hrs by sulforhodamine B assay relative to control; format: functional; conditions: read-out: GI; procedure, shortened: as §1

SMILES | inhibition of growth at 10 µM
COc1cc2nc(-c3ccsc3)cc(OCCCN3CCC(O)CC3)c2cc1OC | 32%

system: SNB-75; assay: Growth inhibition of human SNB-75 cells at 10 uM incubated for 48 hrs by sulforhodamine B assay relative to control; format: functional; conditions: read-out: GI; procedure, shortened: as §1

SMILES | inhibition of growth at 10 µM
COc1cc2nc(-c3ccsc3)cc(OCCCN3CCC(O)CC3)c2cc1OC | 32%

system: HOP-62; assay: Growth inhibition of human HOP-62 cells at 10 uM incubated for 48 hrs by sulforhodamine B assay relative to control; format: functional; conditions: read-out: GI; procedure, shortened: as §3

SMILES | inhibition of growth at 10 µM
COc1cc2nc(-c3ccsc3)cc(OCCCN3CCC(O)CC3)c2cc1OC | 32%

system: SF-539; assay: Growth inhibition of human SF-539 cells at 10 uM incubated for 48 hrs by sulforhodamine B assay relative to control; format: functional; conditions: read-out: GI; procedure, shortened: as §1

SMILES | inhibition of growth at 10 µM
COc1cc2nc(-c3ccsc3)cc(OCCCN3CCC(O)CC3)c2cc1OC | 32%

system: NCI-H23; assay: Growth inhibition of human NCI-H23 cells at 10 uM incubated for 48 hrs by sulforhodamine B assay relative to control; format: functional; conditions: read-out: GI; procedure, shortened: as §1

SMILES | inhibition of growth at 10 µM
COc1cc2nc(-c3ccsc3)cc(OCCCN3CCC(O)CC3)c2cc1OC | 32%

system: SW-620; assay: Growth inhibition of human SW-620 cells at 10 uM incubated for 48 hrs by sulforhodamine B assay relative to control; format: functional; conditions: read-out: GI; procedure, shortened: as §2

SMILES | inhibition of growth at 10 µM
COc1cc2nc(-c3ccsc3)cc(OCCCN3CCC(O)CC3)c2cc1OC | 32%
